# Measured values: ChEMBL document CHEMBL4052710 (Bioorg Med Chem Lett, 2017)
# Calls of active or inactive are those of the source. The rule behind the calls is not given here.
# How the values were obtained:
# [1] = target: CDK6/cyclin D3 (Homo sapiens) (UniProt P30281+Q00534); assay: Inhibition of human CDK6/CyclinD3 at 1 uM by enzymatic radiometric assay; assay type: protein-complex assay
# T47D [2] = assay: Inhibition of cell migration of human T47D cells at 0.5 to 5 uM incubated for 16 hrs by transwell cell migration assay; assay type: functional, cell-based
# Procedure, shortened: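 T47D cells were assayed by transwell migration. After 16 h incubation, migrated cells were counted by microscope in five random fields per chamber.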
# T47D [3] = assay: Induction of apoptosis in human T47D cells assessed as necrotic cells level at 1 uM incubated for 48 hrs by annexin V-FITC and propidium iodide staining based flow cytometry (reference value: 2.79%); assay type: functional
# T47D [4] = assay: Induction of apoptosis in human T47D cells assessed as late apoptotic cells level at 5 uM incubated for 48 hrs by annexin V-FITC and propidium iodide staining based flow cytometry (reference value: 0.48%); assay type: functional
# NCI-H460 [5] = assay: Growth inhibition of human H460 cells incubated for 72 hrs by CCK8 assay; assay type: functional, cell-based; conditions: NCI-H460, 72 h
# T47D [6] = assay: Growth inhibition of human T47D cells incubated for 72 hrs at 1 uM by CCK8 assay; assay type: functional; conditions: read-out: GI
# Procedure, shortened: (§1)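 CCK8 viability assay on a panel of human cancer cell lines, with an initial screen at fixed concentrations of 1 µM and 10 µM.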
# T47D [7] = assay: Growth inhibition of human T47D cells incubated for 72 hrs by CCK8 assay; assay type: functional, cell-based
# NCI-H1299 [8] = assay: Growth inhibition of human H1299 cells incubated for 72 hrs by CCK8 assay; assay type: functional, cell-based; conditions: NCI-H1299, 72 h
# OVCAR-5 = assay: Growth inhibition of human OVCAR5 cells incubated for 72 hrs at 10 uM by CCK8 assay; assay type: functional; conditions: OVCAR-5, 72 h, read-out: GI; procedure, shortened: as §1
# NCI-H460 [9] = assay: Growth inhibition of human H460 cells incubated for 72 hrs at 1 uM by CCK8 assay; assay type: functional; conditions: NCI-H460, 72 h, read-out: GI; procedure, shortened: as §1
# [10] = target: Cyclin-dependent kinase 5/CDK5 activator 1 (Homo sapiens) (UniProt Q00535+Q15078); assay: Inhibition of human CDK5/p35 at 1 uM by enzymatic radiometric assay; assay type: protein-complex assay
# Sequence of Cyclin-dependent kinase 5/CDK5 activator 1 (Homo sapiens) (Q00535 whole entry): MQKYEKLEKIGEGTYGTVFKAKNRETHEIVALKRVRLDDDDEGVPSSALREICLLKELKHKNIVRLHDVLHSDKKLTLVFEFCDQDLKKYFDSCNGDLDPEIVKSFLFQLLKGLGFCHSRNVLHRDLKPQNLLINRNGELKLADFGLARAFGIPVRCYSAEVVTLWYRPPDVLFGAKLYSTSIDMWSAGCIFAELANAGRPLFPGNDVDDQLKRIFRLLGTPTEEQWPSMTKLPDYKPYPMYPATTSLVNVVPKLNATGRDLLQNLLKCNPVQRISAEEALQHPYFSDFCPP
# Sequence of Cyclin-dependent kinase 5/CDK5 activator 1 (Homo sapiens) (Q15078 99-307 partner limits assumed): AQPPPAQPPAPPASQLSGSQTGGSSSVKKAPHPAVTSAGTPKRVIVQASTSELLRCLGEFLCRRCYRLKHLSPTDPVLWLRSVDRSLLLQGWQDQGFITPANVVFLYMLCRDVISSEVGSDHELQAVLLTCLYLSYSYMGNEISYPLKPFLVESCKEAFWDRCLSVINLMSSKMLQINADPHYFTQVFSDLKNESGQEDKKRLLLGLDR
# SiHa = assay: Growth inhibition of human SiHa cells incubated for 72 hrs at 10 uM by CCK8 assay; assay type: functional; conditions: read-out: GI; procedure, shortened: as §1
# A549 = assay: Growth inhibition of human A549 cells incubated for 72 hrs by CCK8 assay; assay type: functional, cell-based; conditions: A549, 72 h
# T47D [11] = assay: Induction of apoptosis in human T47D cells assessed as viable cells level at 5 uM incubated for 48 hrs by annexin V-FITC and propidium iodide staining based flow cytometry (reference value: 96%); assay type: functional
# T47D [12] = assay: Induction of apoptosis in human T47D cells assessed as necrotic cells level at 0.5 uM incubated for 48 hrs by annexin V-FITC and propidium iodide staining based flow cytometry (reference value: 2.79%); assay type: functional
# NCI-H1299 [13] = assay: Growth inhibition of human H1299 cells incubated for 72 hrs at 1 uM by CCK8 assay; assay type: functional; conditions: NCI-H1299, 72 h, read-out: GI; procedure, shortened: as §1
# [14] = target: CDK9/cyclin T1 (Homo sapiens) (UniProt O60563+P50750); assay: Inhibition of human CDK9/CyclinT1 at 1 uM by enzymatic radiometric assay; assay type: protein-complex assay
# T47D [15] = assay: Induction of apoptosis in human T47D cells assessed as early apoptotic cells level at 5 uM incubated for 48 hrs by annexin V-FITC and propidium iodide staining based flow cytometry (reference value: 0.75%); assay type: functional
# T47D [16] = assay: Induction of apoptosis in human T47D cells assessed as early apoptotic cells level at 0.5 uM incubated for 48 hrs by annexin V-FITC and propidium iodide staining based flow cytometry (reference value: 0.75%); assay type: functional
# T47D [17] = assay: Induction of cell cycle arrest in human T47D cells assessed as increase in G2 phase accumulation at 0.1 to 1 uM incubated for 24 hrs by flow cytometry; assay type: functional, cell-based
# Procedure, shortened: (§2)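 Cells were treated for 24 h with compound at 0.1, 0.5 and 1 µM, with LEE011 or vehicle (DMSO) alongside. Cell-cycle phase distribution was then determined by flow cytometry.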
# T47D [18] = assay: Induction of cell cycle arrest in human T47D cells assessed as reduction in S phase accumulation at 0.1 to 1 uM incubated for 24 hrs by flow cytometry; assay type: functional, cell-based; procedure, shortened: as §2
# T47D [19] = assay: Growth inhibition of human T47D cells incubated for 72 hrs at 10 uM by CCK8 assay; assay type: functional; conditions: read-out: GI; procedure, shortened: as §1
# T47D [20] = assay: Induction of apoptosis in human T47D cells incubated for 48 hrs by annexin V-FITC and propidium iodide staining based flow cytometry; assay type: functional, cell-based
# T47D [21] = assay: Induction of cell cycle arrest in human T47D cells assessed as increase in G0/G1 phase accumulation at 0.1 to 1 uM incubated for 24 hrs by flow cytometry; assay type: functional, cell-based; procedure, shortened: as §2
smiles,measurement,setting,value
CN(C)C(=O)c1cc2cnc(Nc3ccc(NC(=O)C4(C(=O)Nc5ccc(F)cc5)CC4)cc3)nc2n1C1CCCC1,inhibition,[1],71%
same,inhibition,T47D [2],Active
same,Activity,T47D [3],1.39%
same,Activity,T47D [4],5.29%
same,IC50,NCI-H460 [5],359 nM
same,inhibition of growth at 1 µM,T47D [6],74.7%
same,IC50,T47D [7],358 nM
same,IC50,NCI-H1299 [8],221 nM
same,inhibition of growth at 10 µM,OVCAR-5,79.7%
same,inhibition of growth at 1 µM,NCI-H460 [9],79.9%
same,inhibition,[10],81%
same,inhibition of growth at 10 µM,SiHa,98%
same,IC50,A549,456 nM
same,Activity,T47D [11],85%
same,Activity,T47D [12],2.69%
same,inhibition of growth at 1 µM,NCI-H1299 [13],93.3%
same,inhibition,[14],98%
same,Activity,T47D [15],7.45%
same,Activity,T47D [16],0.65%
same,Activity,T47D [17],Active
same,Activity,T47D [18],Active
same,inhibition of growth at 10 µM,T47D [19],105%
same,Activity,T47D [20],Dose-dependent effect
same,Activity,T47D [21],Active
